# Assay results published in ChEMBL document CHEMBL1125417, “Development of a series of phenyltetrazole leukotriene D4 (LTD4) receptor antagonists” (J Med Chem, 1992).
# Active and inactive are the calls of the source. The calls are words filed in the database; no cut-off is given here.
# Target: T1, Cysteinyl leukotriene receptor 1 (Cavia porcellus) (UniProt Q2NNR5)
# T1 sequence (whole entry): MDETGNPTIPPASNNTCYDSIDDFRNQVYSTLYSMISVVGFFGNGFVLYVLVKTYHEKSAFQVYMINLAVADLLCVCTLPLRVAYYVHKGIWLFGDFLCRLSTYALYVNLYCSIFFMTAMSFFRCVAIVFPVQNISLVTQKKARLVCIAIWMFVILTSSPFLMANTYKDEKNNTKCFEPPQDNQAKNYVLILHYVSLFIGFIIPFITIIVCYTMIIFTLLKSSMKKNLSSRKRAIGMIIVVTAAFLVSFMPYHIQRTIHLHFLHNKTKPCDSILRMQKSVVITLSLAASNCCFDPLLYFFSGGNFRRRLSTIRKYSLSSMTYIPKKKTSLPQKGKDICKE
# Experiment: Antagonistic activity against leukotriene D4 (LTD4) receptor
# Type: functional
# How it was run: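 Isolated tissue strips in baths of physiological salt solution (mM: NaCl 118.2, NaHCO₃ 24.8, dextrose 10.0, Ca²⁺ 1.2) at 37 °C, gassed with 95% O₂/5% CO₂, under 0.5 g resting tension. Cumulative LTD₄ concentration–response curves were recorded. Each antagonist was in contact with the tissue for 30 min before the final LTD₄ curve.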
row,pKB,SMILES
1,6.86,c1ccc(CCCCOc2ccc(-c3nnn(CCCc4nnn[nH]4)n3)cc2)cc1
2,5.82,FC(F)(F)CCCCCOc1ccc(-c2nnn(CCCCc3nnn[nH]3)n2)cc1
3,6.54,c1ccc(CCCCOc2ccc(-c3nnn(CCCCCc4nnn[nH]4)n3)cc2)cc1
4,5.83,c1ccc(CCCCCCOc2ccc(-c3nnn(CCCCc4nnn[nH]4)n3)cc2)cc1
5,5.41,NC(=O)CCCCn1nnc(-c2ccc(OCCCCc3ccccc3)cc2)n1
6,5.09,CCCCCCCCCCOc1ccc(-c2nnn(CCCCc3nnn[nH]3)n2)cc1
7,5.97,O=C(O)CCCCn1nnc(-c2ccc(OCCCCc3ccccc3)cc2)n1
8,6.36,c1ccc2oc(COc3ccc(-c4nnn(CCCCc5nnn[nH]5)n4)cc3)cc2c1
9,5.43,FC(F)(F)CCCCCCCOc1ccc(-c2nnn(CCCCc3nnn[nH]3)n2)cc1
10,6.68,c1ccc2nc(COc3ccc(-c4nnn(CCCCc5nnn[nH]5)n4)cc3)ccc2c1

# Test system: Cysteinyl leukotriene receptor 1 (Cavia porcellus)
# Experiment: Antagonist activity tested against Cysteinyl leukotriene D4 receptor
row,pKB,SMILES
1,5.7,c1ccc(CCCCOc2ccc(-c3nnn(CCCCCCCCc4nnn[nH]4)n3)cc2)cc1
2,5.86,Cc1ccccc1S(=O)(=O)NC(=O)NC(=O)CCCCn1nnc(-c2ccc(OCCCCc3ccccc3)cc2)n1
3,7.02,O=C(O)c1ccccc1Cn1nnc(-c2cccc(CSc3ccc4ccccc4n3)c2)n1
4,6.2,O=C(O)c1cccc(Cn2nnnc2-c2cccc(CSc3ccc4ccccc4n3)c2)c1
5,5.52,CCCOc1ccc(-c2nnn(CCCCc3nnn[nH]3)n2)cc1
6,5.92,c1ccc(CCCCOc2ccc(-c3nn[nH]n3)cc2)cc1
7,5.62,O=C(O)c1cccc(Cn2nnc(-c3cccc(CSc4ccc5ccccc5n4)c3)n2)c1
8,5.92,Cc1ccccc1S(=O)(=O)NC(=O)CCCCn1nnc(-c2ccc(OCCCCc3ccccc3)cc2)n1
9,5.96,c1ccc(CCCCOc2ccc(-c3nnn(CCCCCCCc4nnn[nH]4)n3)cc2)cc1
10,6.91,c1ccc(CCCCOc2ccc(-c3nnn(CCCCc4nnn[nH]4)n3)cc2)cc1
11,inactive,c1cc(-c2nnn(CCCCc3nnn[nH]3)n2)ccc1OCCCCc1nn[nH]n1
12,5.8,c1ccc(CCCCn2nnc(-c3ccc(OCCCCc4nnn[nH]4)cc3)n2)cc1
13,6.1,N#CNC(=O)CCCCn1nnc(-c2ccc(OCCCCc3ccccc3)cc2)n1
14,5.88,O=C(O)c1ccc(Cn2nnc(-c3cccc(CSc4ccc5ccccc5n4)c3)n2)cc1
15,5.38,c1ccc(CCCCOc2cccc(-c3nnn(CCCCc4nnn[nH]4)n3)c2)cc1
16,5.92,FC(F)(F)CCCCOc1ccc(-c2nnn(CCCCc3nnn[nH]3)n2)cc1
17,6.51,c1ccc(CCOc2ccc(-c3nnn(CCCCc4nnn[nH]4)n3)cc2)cc1
18,6.24,c1ccc(CCCCOc2ccc(-c3nnn(CCCCCCc4nnn[nH]4)n3)cc2)cc1
19,5.9,c1ccc(CCCCCOc2ccc(-c3nnn(CCCCc4nnn[nH]4)n3)cc2)cc1
20,6.57,c1cc(CSc2ccc3ccccc3n2)cc(-c2nnn(CCCCc3nnn[nH]3)n2)c1
21,5.87,O=C(O)c1ccccc1Cn1nnc(-c2ccc(CSc3ccc4ccccc4n3)cc2)n1
22,6.31,c1ccc(CCCCOc2ccc(-c3nnnn3CCCCc3nnn[nH]3)cc2)cc1
23,6.79,c1ccc(CCCOc2ccc(-c3nnn(CCCCc4nnn[nH]4)n3)cc2)cc1
